Measured values: ChEMBL document CHEMBL1147734, “Synthesis, chiral resolution, and enantiopharmacology of a potent 2,3-benzodiazepine derivative as noncompetitive AMPA receptor antagonist” (J Med Chem, 2006)
Calls of active or inactive are those of the source. No cut-off for these calls is given here.

What was measured:
Mus musculus [1] = species: Mus musculus; assay: Ratio of TD50 over ED50 (clonic phase of audiogenic seizures) in DBA/2 mice; assay type: functional
Summary of the method: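 Protective index: rotarod TD50 divided by clonic-phase audiogenic ED50, both from ip-dosed DBA/2 mice fitted by Litchfield-Wilcoxon.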

[2] = molecular target: Glutamate receptor ionotropic, AMPA (Rattus norvegicus) (UniProt P19491+P19492+P19493+P19490); assay: Inhibition of kainate induced [45Ca]2+ uptake in rat cerebellar granule cells expressing AMPA receptor at 32 uM; assay type: functional
Summary of the method: (§1)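 Primary rat cerebellar granule neurons preincubated 30 min with compound in BSS (HEPES, pH 7.3). Then exposed at room temperature for 10 min to 100 µM kainate with 10 µM glycine, 0.5 mM DTT and 0.5 µCi 45Ca2+. Washed in ice-cold BSS containing 5 mM EGTA, lysed in Triton X-100, radioactivity counted.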

[3] = molecular target: T1, Glutamate receptor ionotropic, AMPA (Rattus norvegicus, UniProt P19490+P19491+P19492+P19493); assay: Displacement of [3H]CP-526427 from non competitive […] or benzodiazepine binding site of AMPA receptor from rat forebrain
Summary of the method: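 Adult male Sprague-Dawley rat forebrain membranes (P2 fraction, lysed in Tris acetate) diluted to 0.5 mg protein/mL in 50 mM Tris-HCl pH 7.4. Compound dilution series plus 3 nM [3H]CP-526,427, incubated 20 min at 30 °C, then filtered and counted by scintillation. Nonspecific binding taken with 10 µM unlabeled CP-526,427 or CP-465,022.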

Mus musculus [4] = species: Mus musculus; assay: Effect on locomotor activity assessed by rotarod test in DBA/2 mice; assay type: functional
Summary of the method: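 Rotarod locomotor deficit in DBA/2 mice after ip dosing across 3.3-200 µmol/kg. TD50 by Litchfield-Wilcoxon with 95% confidence limits, at least 32 animals per value.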

Mus musculus [5] = assay: Effect on clonic phase of audiogenic seizures in DBA/2 mice after 30 min at 3.3-200 umol/kg, ip; assay type: functional; conditions: DBA/2, ip, 0.5 h
Summary of the method: (§2)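 DBA/2 mice, 8-12 g, 22-25 days old, either sex, 10 per group. Dosed ip, vehicle or 3.3-200 µmol/kg, then sound stimulus 30 min later; latency and incidence of each seizure phase scored. ED50 by Litchfield-Wilcoxon, 95% confidence limits, at least 32 animals per value.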

Mus musculus [6] = assay: Effect on tonic phase of audiogenic seizures in DBA/2 mice after 30 min at 3.3-200 umol/kg, ip; assay type: functional; conditions: DBA/2, ip, 0.5 h; summary of the method: as §2
[7] = molecular target: Glutamate NMDA receptor (Rattus norvegicus) (UniProt P35439+Q00959+Q00960+Q00961+Q62645+Q8VHN2+Q9R1M7); assay: Displacement of [3H](+)-MK-801 from rat cortical NMDA ion channel complex at 100 uM; assay type: protein-complex assay
Summary of the method: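 Rat cortical membranes washed in 5 mM Tris-HCl pH 7.4 with 0.08% Triton X-100, then pelleted and resuspended through four more cycles. Incubated 120 min at room temperature with 2.5 nM [3H]-(+)-MK-801, glutamic acid and glycine, with or without compound. Bound ligand separated on polyethylenimine-soaked GF/C filters. Nonspecific binding defined with phencyclidine.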

Glutamate NMDA receptor = assay: Displacement of [3H]glycine from Gly/NMDA receptor in rat cerebral cortex synaptic membranes; assay type: cell membranes, Membrane
Summary of the method: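 Rat cortical synaptic membranes with 8 nM [3H]glycine as ligand, following an earlier published method.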

[8] = molecular target: T1, Glutamate receptor ionotropic, AMPA; assay: Inhibition of kainate induced [45Ca]2+ uptake in rat cerebellar granule cells expressing AMPA receptor; assay type: functional; summary of the method: as §1
[9] = molecular target: T1, Glutamate receptor ionotropic, AMPA; assay: Displacement of [3H]AMPA from AMPA receptor in rat cerebral cortex synaptic membranes; assay type: cell membranes, Membrane
Summary of the method: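 Rat cerebral cortex synaptic membranes with 5 nM [3H]AMPA, following an earlier published method.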

SMILES	Ratio TD50/ED50 (Mus musculus [1])	inhibition [2]	IC50 [3] [µM]	TD50 (Mus musculus [4]) [µM/kg]	ED50 (Mus musculus [5]) [µmol/kg]	ED50 (Mus musculus [6]) [µmol/kg]	inhibition [7] [%]	IC50 (Glutamate NMDA receptor) [µM]	IC50 [8] [µM]	IC50 [9] [µM]
C[C@H]1C(=O)NN=C(c2ccc(N)cc2)c2cc3c(cc21)OCO3	>1.1	inactive	> 10	>100	88.4	7.36				
CC1C(=O)NN=C(c2ccc(N)cc2)c2cc3c(cc21)OCO3 (racemic)	2.4	94%	> 10	48.5	20.2	8.3	33	> 100	12	> 100
C[C@@H]1C(=O)NN=C(c2ccc(N)cc2)c2cc3c(cc21)OCO3	3.1		3.27	34.2	11	1.74			6	
